Screening results: PubChem BioAssay, Broad Institute
This is one part of a sample in which hits are shown more often than they occur.
GSK3B inh – human GSK3beta kinase inhibitors, primary screen, biochemical, cell-free homogeneous, HTS; actives 0.038% (n = 300,000); Glycogen synthase kinase-3 beta (Homo sapiens), P49841; activity score (negative = inhibition), % at 10 µM; GST-GSK3beta kinase, ADP-Glo luminescence, 60 min; active compounds read low;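 active = more than half of replicate wells score below -50%, meaning over 50% inhibition versus plate controls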;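 also: 0% = median DMSO wells and -100% = median GW8510 positive control wells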
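Test system: GST-tagged human GSK3beta kinase, cell-free; evaluation: activity score scaled between in-plate DMSO and GW8510 controls; measured by: ADP-Glo luminescence; incubation: 60 min reaction, RT; benchmarks: DMSO and 20 µM GW8510; reagent: peptide substrate plus 25 µM ATP (final); medium: Tris/MgCl2 kinase buffer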
GSK3 alpha inh – blockers of GSK3A enzyme activity – biochemical, luminescence, cell-free homogeneous, HTS, primary screen; Glycogen synthase kinase-3 alpha (Homo sapiens), P49840; GSK-3 alpha kinase, ADP-Glo luminescence, 60 min; inhibition, % at 10 µM; actives 0.1% (n = 320,000); AID 2650, 2010;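 active = more than half of replicates show inhibition above 20%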;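 also: GST-tagged GSK-3 alpha with peptide substrate and 25 µM ATP; 0% = DMSO neutral wells and 100% = GW8510 positive control wells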
CDK5 p35 inh – inhibitors of human CDK5/p35 kinase, primary screen, biochemical, single concentration; Cyclin-dependent kinase 5 (Homo sapiens) + Cyclin-dependent kinase 5 activator 1 (Homo …; Recombinant CDK5/p35, ADP-Glo luminescence, 60 min; inhibition, % at 10 µM; actives 0.01% (n = 330,000);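 active = highest replicate inhibition of at least 50% and at least 75% of replicates reaching 50%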;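 also: plate controls were DMSO neutral control for no effect and GW8510 at 10 µM for full effect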
DYRK1A inh – rat Dyrk1A kinase inhibitors, primary screen, biochemical, single point, plate reader | Dual specificity tyrosine-phosphorylation-regulated kinase 1A (Rattus norvegicus), Q63470 | ADP-Glo luminescence, NFATc1 peptide | inhibition, % at 12.5 µM | actives 0.43% (n = 310,000) | AID 504441, 2011; in the data active = inhibition above about 50%;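 also: plate controls were vehicle with enzyme for no effect and no enzyme for full effect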
STK33 kinase inh – inhibitors of purified STK33 kinase, primary screen, biochemical, ADP-Glo luminescence, homogeneous, cell-free | Serine/threonine-protein kinase 33 (Homo sapiens), Q9BYT3 | MBP phosphorylation | inhibition, % at 10 µM | actives 0.073% (n = 320,000) | AID 2661, 2010;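 active = inhibition at or above 25%, using the most active replicate where run in duplicate; inactive = inhibition below 25%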
Target sequence (Q9BYT3 whole entry, looked up): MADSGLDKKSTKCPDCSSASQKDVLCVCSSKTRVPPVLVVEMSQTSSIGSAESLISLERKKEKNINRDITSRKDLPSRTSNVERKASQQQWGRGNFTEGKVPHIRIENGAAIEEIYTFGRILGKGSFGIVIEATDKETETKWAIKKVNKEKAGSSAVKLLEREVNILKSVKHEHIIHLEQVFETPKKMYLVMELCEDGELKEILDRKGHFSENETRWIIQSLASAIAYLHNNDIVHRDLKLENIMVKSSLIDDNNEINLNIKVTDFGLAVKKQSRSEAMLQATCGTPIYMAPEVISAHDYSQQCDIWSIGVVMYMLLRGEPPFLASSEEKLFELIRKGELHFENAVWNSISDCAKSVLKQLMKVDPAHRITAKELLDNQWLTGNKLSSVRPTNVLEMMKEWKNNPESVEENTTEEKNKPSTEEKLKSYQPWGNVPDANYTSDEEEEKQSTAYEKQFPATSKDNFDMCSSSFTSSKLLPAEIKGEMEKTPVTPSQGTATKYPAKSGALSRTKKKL
* marks the source's active call; other numbers are inactive results; nt = no result shown.

SMILES	GSK3B inh	GSK3 alpha inh	CDK5 p35 inh	DYRK1A inh	STK33 kinase inh
COc1ccc(-c2nc(-c3ccccn3)ncc2S(C)(=O)=O)cc1	2	nt	0	-3	-2
CC(CCC(C)C(C)(C)C)[C@@H]1CC[C@H]2C3C[C@H](OS(O)(=S)=S)[C@H]4C[C@H](OS(O)(=S)=S)[C@@H](OS(O)(=S)=S)C[C@]4(C)[C@H]3CC[C@]12C (some centres undefined) (tested in a mixture with another compound)	nt	3	80*	70*	1
Cc1cccc(OCC(=O)Nc2nc3ccc([N+](=O)[O-])cc3s2)c1C	-1	10	1	1	7
N=C1/C(=C/c2ccc(-c3cccc(C(=O)O)c3)o2)C(=O)N=C2SC(CC(=O)N3CCOCC3)=NN12	4	4	-1	79*	6
CCOC(=O)c1nnn(-c2nonc2N)c1-c1ccc(OC)cc1	-40	58*	1	11	-1
O=C1c2ccccc2C(=O)c2c(Nc3ccc(CCO)cc3)ccc(O)c21	-1	7	-1	5	4
COc1cc(/C=c2\s/c(=C\C(=O)C(C)(C)C)[nH]c2=O)cc(OC)c1OC	-9	4	0	1	1
NS(=O)(=O)c1ccc2c(c1)C(=NO)c1cc(S(N)(=O)=O)ccc1-2	2	-1	0	6	72*
CCOC(=O)c1[nH]c2ccc(OC)cc2c1NC(=O)OC	0	nt	0	-2	0
O=c1c(-c2ccccc2)c(-c2ccccc2)oc2cc(O)cc(O)c12	-4	7	1	46	-2
N#Cc1c2n(c3c(=S)nc[nH]c13)CCCCC2	-92*	102*	6	29	3
COc1ccc(NC(=O)C(C)N2CCN(C)CC2)cc1 (centres undefined)	-3	6	-1	4	6
COc1cc(/C=N/n2c(-c3n[nH]c4c3CCC4)n[nH]c2=S)ccc1O	0	16	4	-5	40*
COc1cccc(-n2sc3c(c2=S)-c2cc(OC)ccc2NC3(C)C)c1	0	0	0	-3	-2
CCOc1ccccc1C(=O)Nc1cc(Cl)ccc1O	-3	0	0	23	26*
CS(=O)(=O)N1CCN(c2ccccc2NC(=O)c2ccc(Br)o2)CC1	2	53*	1	43	23
CC1=C(C(=O)OC(C)C)C(c2cccs2)n2ncnc2N1 (centres undefined)	2	23	-1	3	1
N/C(=N\OC(=O)c1ccc2c(c1)OCO2)c1cccc([N+](=O)[O-])c1	1	0	-1	5	4
COc1cc(/C=N/n2c(-c3cc(C)[nH]n3)n[nH]c2=S)ccc1O	-2	10	3	11	31*
Cc1ccc(Sc2ccc(/C=N/O)cc2[N+](=O)[O-])cc1	-1	0	2	4	-2
C=CCn1c(CNc2ccccc2)nnc1SCC(=O)N/N=C/c1ccccc1O	-2	-2	1	8	0
Oc1cc(O)cc(/C=C/c2ccc(O)c(O)c2)c1	nt	28	22	69*	50*
Cc1ccc(Cl)cc1NC(=O)COC(=O)CCN1C(=O)C2CC=CCC2C1=O (centres undefined)	nt	0	-1	-7	0
CC(C)CCNc1nc(N)c([N+](=O)[O-])c(NCCO)n1	-67*	80*	2	nt	3
Cc1ccc(CC(=O)N2CCN(S(=O)(=O)c3ccccc3)CC2)cc1C	5	-1	2	3	0
COc1ccc(C(=O)O/N=C(\C)c2ccccc2)cc1	-28	25	37	37	29*
O=C(O)Cn1cc(/C=c2/sc3nc4ccccc4n3c2=O)c2ccccc21	-2	-2	-2	47	32*
CCC1COCCS(=O)(=O)N1Cc1cccc(Cl)c1 (centres undefined)	1	-1	0	0	0
Nc1nc(-c2ccccc2)[nH]c(=O)c1N	-1	2	2	75*	3
Cc1cccnc1NC(=O)CCNC(=O)c1ccc(Br)cc1	4	nt	0	4	-2
